Test results: ChEMBL document CHEMBL1275592, “AmpN-AmpG operon is essential for expression of L1 and L2 beta-lactamases in Stenotrophomonas maltophilia” (2010)
Converted amounts (≈) assume the structure as drawn.

Key:
Type in all cases: functional
[1] = system: Stenotrophomonas maltophilia; test: Antimicrobial activity against Stenotrophomonas maltophilia KJN2 harboring pRK415 plasmid and ampN with xylE-Gmomega cassette insertion by Etest
Summary of the method: (§1)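 Imipenem and meropenem MICs were read from Etest strips, following the manufacturer's instructions.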

[2] = system: Stenotrophomonas maltophilia; test: Antimicrobial activity against Stenotrophomonas maltophilia KJN1 harboring ampN with xylE-Gmomega cassette insertion by Etest; summary of the method: as §1
[3] = system: Stenotrophomonas maltophilia; test: Antimicrobial activity against Stenotrophomonas maltophilia KJN2 harboring ampN with xylE-Gmomega cassette insertion by Etest; summary of the method: as §1
[4] = system: Stenotrophomonas maltophilia; test: Antimicrobial activity against Stenotrophomonas maltophilia KJN2 harboring pRK-EcG plasmid and ampN with xylE-Gmomega cassette insertion by Etest; summary of the method: as §1
[5] = system: Stenotrophomonas maltophilia; test: Antimicrobial activity against ampN deficient Stenotrophomonas maltophilia KJ by Etest; summary of the method: as §1
[6] = system: Stenotrophomonas maltophilia; test: Antimicrobial activity against Stenotrophomonas maltophilia KJG harboring ampG with xylE-Gmomega cassette insertion by Etest; summary of the method: as §1
[7] = system: Stenotrophomonas maltophilia; test: Antimicrobial activity against ampN deficient Stenotrophomonas maltophilia KJ harboring ampG with xylE-Gmomega cassette insertion by Etest; summary of the method: as §1
[8] = system: Stenotrophomonas maltophilia; test: Antimicrobial activity against Stenotrophomonas maltophilia KJN2 harboring pRK-G plasmid and ampN with xylE-Gmomega cassette insertion by Etest; summary of the method: as §1
[9] = system: Stenotrophomonas maltophilia; test: Antimicrobial activity against Stenotrophomonas maltophilia KJ by Etest; summary of the method: as §1
[10] = system: Stenotrophomonas maltophilia; test: Antimicrobial activity against Stenotrophomonas maltophilia KJN2 harboring pRK-NG plasmid and ampN with xylE-Gmomega cassette insertion by Etest; summary of the method: as §1
[11] = system: Stenotrophomonas maltophilia; test: Antimicrobial activity against ampN deficient Stenotrophomonas maltophilia KJ by agar dilution method
Summary of the method: (§2)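 MICs were determined in triplicate by standard 2-fold serial agar dilution, following CLSI guidelines.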

[12] = system: Stenotrophomonas maltophilia; test: Antimicrobial activity against Stenotrophomonas maltophilia KJN2 harboring pRK-EcG plasmid and ampN with xylE-Gmomega cassette insertion by agar dilution method; summary of the method: as §2
[13] = system: Stenotrophomonas maltophilia; test: Antimicrobial activity against Stenotrophomonas maltophilia KJN1 harboring ampN with xylE-Gmomega cassette insertion by agar dilution method; summary of the method: as §2
[14] = system: Stenotrophomonas maltophilia; test: Antimicrobial activity against Stenotrophomonas maltophilia KJ harboring pRK-NG plasmid by agar dilution method; summary of the method: as §2
[15] = system: Stenotrophomonas maltophilia; test: Antimicrobial activity against Stenotrophomonas maltophilia KJ by agar dilution method; summary of the method: as §2
[16] = system: Stenotrophomonas maltophilia; test: Antimicrobial activity against Stenotrophomonas maltophilia KJ harboring pRK415 plasmid by agar dilution method; summary of the method: as §2
[17] = system: Stenotrophomonas maltophilia; test: Antimicrobial activity against Stenotrophomonas maltophilia KJN2 harboring ampN with xylE-Gmomega cassette insertion by agar dilution method; summary of the method: as §2
[18] = system: Stenotrophomonas maltophilia; test: Antimicrobial activity against ampN deficient Stenotrophomonas maltophilia KJ harboring ampG with xylE-Gmomega cassette insertion by agar dilution method; summary of the method: as §2
[19] = system: Stenotrophomonas maltophilia; test: Antimicrobial activity against Stenotrophomonas maltophilia KJN2 harboring pRK-G plasmid and ampN with xylE-Gmomega cassette insertion by agar dilution method; summary of the method: as §2
[20] = system: Stenotrophomonas maltophilia; test: Antimicrobial activity against Stenotrophomonas maltophilia KJN2 harboring pRK-NG plasmid and ampN with xylE-Gmomega cassette insertion by agar dilution method; summary of the method: as §2
[21] = system: Stenotrophomonas maltophilia; test: Antimicrobial activity against Stenotrophomonas maltophilia KJG harboring ampG with xylE-Gmomega cassette insertion by agar dilution method; summary of the method: as §2
[22] = system: Stenotrophomonas maltophilia; test: Antimicrobial activity against Stenotrophomonas maltophilia KJN2 harboring pRK415 plasmid and ampN with xylE-Gmomega cassette insertion by agar dilution method; summary of the method: as §2

Work on `C[C@@H](O)[C@H]1C(=O)N2C(C(=O)O)=C(S[C@@H]3CN[C@H](C(=O)N(C)C)C3)[C@H](C)[C@H]12` [MEROPENEM] yielded an MIC [1] of 0.5 µg/mL (≈ 1.3 µM), an MIC [2] of 0.5 µg/mL (≈ 1.3 µM) and an MIC [3] of 0.38 µg/mL (≈ 0.991 µM). For the same compound, the MIC [4] was greater than 32 µg/mL, the MIC [5] was 0.38 µg/mL (≈ 0.991 µM) and the MIC [6] was 0.38 µg/mL (≈ 0.991 µM). For the same compound, the MIC [7] was 0.38 µg/mL (≈ 0.991 µM), the MIC [8] was 0.75 µg/mL (≈ 1.96 µM) and the MIC [9] was greater than 32 µg/mL. The MIC [10] was greater than 32 µg/mL.

For `CCN1CCN(C(=O)N[C@@H](C(=O)N[C@@H]2C(=O)N3[C@@H]2SC(C)(C)[C@@H]3C(=O)O)c2ccccc2)C(=O)C1=O` [PIPERACILLIN], the MIC [11] was 32 µg/mL (≈ 61.8 µM), the MIC [12] was 512 µg/mL (≈ 989 µM) and the MIC [13] was 32 µg/mL (≈ 61.8 µM). It also gave an MIC [14] of 1020 µg/mL (≈ 1980 µM), an MIC [15] of 1020 µg/mL (≈ 1980 µM) and an MIC [16] of 1020 µg/mL (≈ 1980 µM). The MIC [17] was 16 µg/mL (≈ 30.9 µM), the MIC [18] was 16 µg/mL (≈ 30.9 µM) and the MIC [19] was 32 µg/mL (≈ 61.8 µM). For the same compound, the MIC [20] was 1020 µg/mL (≈ 1980 µM), the MIC [21] was 32 µg/mL (≈ 61.8 µM) and the MIC [22] was 16 µg/mL (≈ 30.9 µM).
